Measured values as given in article PMC4397581 (Nature chemical biology, 2015).

Tests used:
human neutrophils = assay: Human NET assay; assay type: cell-based; details: S. aureus, 5 bacteria per neutrophil, versus vehicle
In short: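 S. aureus was grown 20 h shaking in LB at 37 °C, washed in ice-cold PBS and added at 5× MOI for 3 h at 37 °C. Cells were fixed in 2% PFA and stained with Hoechst 33342. Confocal imaging was used, with algorithmic classification as lobulated, delobulated or diffused NETs, from 60 fields across 3 wells per treatment.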

mouse neutrophils = assay: Mouse NET assay; assay type: cell-based; details: 10 µM pre-treatment, ionomycin
In short: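 Mouse peripheral blood neutrophils were isolated by density centrifugation plus hypotonic lysis (>90% pure). They were settled 15 min on uncoated glass-bottom wells in RPMI/10 mM HEPES at 37 °C, given compound or vehicle for 20 min, then stimulated with 4 µM ionomycin for 2 h at 37 °C. Cells were fixed in 2% PFA overnight at 4 °C, permeabilised, blocked, and stained with anti-citrullinated H3 (0.3 µg/mL, overnight 4 °C), a fluorescent secondary and Hoechst 33342. Fluorescence microscopy was used for blinded scoring of H3Cit+ cells and spread NETs by nuclear morphology.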

[1] = test system: panel of 50 unrelated proteins; assay: Off-target panel
[2] = test system: histone deacetylases 1–11; assay: Histone deacetylase selectivity; assay type: biochemical; details: for inhibition of histone deacetylases 1–11: at 100 µM; for Activation of HDACs: up to 100 µM
PAD4 = PAD4 (Homo sapiens, UniProt Q9UM07); assay: PAD4 FP binding assay; details: 10 nM GSK215, mean of replicates
Chain of PAD4 (Q9UM07 whole entry): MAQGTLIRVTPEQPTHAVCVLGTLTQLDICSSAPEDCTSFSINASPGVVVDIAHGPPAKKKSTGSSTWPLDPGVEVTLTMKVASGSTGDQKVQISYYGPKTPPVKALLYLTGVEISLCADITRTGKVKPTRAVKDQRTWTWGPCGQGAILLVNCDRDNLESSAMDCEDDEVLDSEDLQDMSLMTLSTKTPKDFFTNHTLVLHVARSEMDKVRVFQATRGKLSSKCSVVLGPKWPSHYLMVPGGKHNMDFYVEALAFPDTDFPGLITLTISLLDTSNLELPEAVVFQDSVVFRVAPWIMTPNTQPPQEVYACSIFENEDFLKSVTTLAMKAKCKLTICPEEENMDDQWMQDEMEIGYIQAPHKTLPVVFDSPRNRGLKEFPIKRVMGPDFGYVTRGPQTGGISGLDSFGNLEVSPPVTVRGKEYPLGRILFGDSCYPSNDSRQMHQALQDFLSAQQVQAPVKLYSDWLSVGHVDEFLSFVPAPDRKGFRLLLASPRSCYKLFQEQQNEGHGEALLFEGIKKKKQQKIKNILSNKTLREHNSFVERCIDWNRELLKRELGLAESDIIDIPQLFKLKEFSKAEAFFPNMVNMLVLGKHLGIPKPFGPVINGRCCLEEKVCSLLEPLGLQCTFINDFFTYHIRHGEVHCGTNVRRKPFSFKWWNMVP

Structure (SMILES) | Diffused NETs (human neutrophils) | Histone H3 citrullination (mouse neutrophils) | NET formation (mouse neutrophils) | Off-target activity against a panel of 50 unrelated proteins [1] | inhibition of histone deacetylases 1–11 [2] | Activation of HDACs [2] | IC50 (PAD4; PAD4 FP Binding Assay IC50, 0 mM Ca, 0 mM Ca) | IC50 (PAD4; PAD4 FP Binding Assay IC50, 2 mM Ca, 2 mM Ca)
CCn1c(-c2nc3ccc(C(=O)N4CCCC(N)C4)cc3n2C)cc2ccccc21 (centres unmarked) [GSK106, (3-Aminopiperidin-1-yl)(2-(1-ethyl-1H–indol-2-yl)-1-methyl-1H-benzo[d]imidazol-6-yl)methanone] | ineffective | ineffective | ineffective |  |  |  |  | 
COc1cc(C(=O)N2CC[C@@H](O)[C@@H](N)C2)cc2nc(-c3cc4ccccc4n3CC3CC3)n(C)c12 [GSK484, ((3S,4R)-3-Amino-4-hydroxypiperidin-1-yl)(2-(1-(cyclopropylmethyl)-1H-indol-2-yl)-7-methoxy-1-methyl-1H-benzo[d]imidazol-5-yl)methanone] | clear, statistically-significant reduction | dramatically diminished | dramatically diminished | negligible off-target activity | < 50% | no activation across HDACs 1–11 |  | 
CCn1c(-c2nc3cc(C(=O)N4CCC[C@@H](N)C4)cc(OC)c3n2C)cc2cccnc21 [GSK199, (R)-(3-Aminopiperidin-1-yl)(2-(1-ethyl-1H-pyrrolo[2,3-b]pyridin-2-yl)-7-methoxy-1-methyl-1H-benzo[d]imidazol-5-yl)methanone] | less marked inhibition | produced the same effect | produced the same effect | negligible off-target activity | < 50% | partial activation of HDACs 1 and 8 at high concentrations | 200 nM | 1000 nM
